Reference: ChEMBL document CHEMBL1158496, “Design and synthesis of 2-(3-benzo[b]thienyl)-6,7-methylenedioxyquinolin-4-one analogues as potent antitumor agents that inhibit tubulin assembly” (J Med Chem, 2009)
Calls of active or inactive are those of the source. No cut-off for these calls is given here.

Columns and labels:
HCT-116 = assay: Cytotoxicity against human HCT116 cells by MTT assay; assay type: functional, cell-based
Procedure, shortened: (§1)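 After compound treatment, cells washed once with PBS and incubated 2 h with MTT. Formazan dissolved in DMSO, absorbance read at 570 nm.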

[1] = Displacement of [3H]colchicine from tubulin at 1 uM […]
Procedure, shortened: (§2)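 Tubulin (1.0 μM) incubated 10 min at 37 °C with 5.0 μM [3H]colchicine and inhibitor at 1.0 or 5.0 μM. At this time roughly 40–60% of maximal colchicine binding has occurred. Inhibition of radiolabel binding measured.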

[2] = Cytotoxicity against human Hep3B cells by MTT assay; assay type: functional, cell-based, Hep 3B2; procedure, shortened: as §1
[3] = Cytotoxicity against human KBVIN cells by SRB assay; assay type: functional, cell-based
Procedure, shortened: (§3)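 Cells exposed to compound or DMSO for the stated periods, fixed with 10% TCA, then stained with 0.4% (w/v) SRB in 1% acetic acid. Unbound dye removed with 1% acetic acid, bound dye dissolved in 10 mM Trizma base, absorbance read at 515 nm.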

HL-60 = assay: Cytotoxicity against human HL60 cells by MTT assay; assay type: functional, cell-based; procedure, shortened: as §1
A549 = assay: Cytotoxicity against human A549 cells by SRB assay; assay type: functional, cell-based; procedure, shortened: as §3
DU-145 = assay: Cytotoxicity against human DU145 cells by SRB assay; assay type: functional, cell-based; procedure, shortened: as §3
[4] = Inhibition of tubulin polymerization
Procedure, shortened: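 Turbidimetric assembly assay. Tubulin 1.0 mg/mL (10 μM) preincubated 15 min at 30 °C with varying drug concentrations, without GTP. Samples then chilled, 0.4 mM GTP added, and turbidity followed for 20 min at 30 °C after a temperature jump from 0 °C.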

KB = assay: Cytotoxicity against human KB cells by SRB assay; assay type: functional, cell-based; procedure, shortened: as §3
[5] = Displacement of [3H]colchicine from tubulin at 5 uM […]; procedure, shortened: as §2
OVCAR-3 [6] = assay: Antitumor activity against human OVCAR-3 cells xenografted in nude mouse dosed as ip once weekly for three courses; assay type: functional
OVCAR-3 [7] = assay: Antitumor activity against human OVCAR-3 cells xenografted in nude mouse assessed as life span extension at 79 mg/kg, ip once weekly for three courses; assay type: functional; conditions: route intraperitoneal
OVCAR-3 [8] = assay: Antitumor activity against human OVCAR-3 cells xenografted in nude mouse assessed as life span extension at 200 mg/kg, ip once weekly for three courses; assay type: functional; conditions: route intraperitoneal
OVCAR-3 [9] = assay: Antitumor activity against human OVCAR-3 cells xenografted in nude mouse assessed as life span extension at 134 mg/kg, ip once weekly for three courses; assay type: functional; conditions: route intraperitoneal
KM12 = assay: Cytotoxicity against human KM12 cells; assay type: functional, cell-based
SF-539 = assay: Cytotoxicity against human SF539 cells; assay type: functional, cell-based
SK-MEL-5 = assay: Cytotoxicity against human SK-MEL-5 cells; assay type: functional, cell-based
SNB-75 = assay: Cytotoxicity against human SNB75 cells; assay type: functional, cell-based
IGROV-1 = assay: Cytotoxicity against human IGROV1 cells; assay type: functional, cell-based
OVCAR-3 [10] = assay: Cytotoxicity against human OVCAR-3 cells; assay type: functional, cell-based
HCC 2998 = assay: Cytotoxicity against human HCC2998 cells; assay type: functional, cell-based

Question: Which IC50 (HCT-116) does the source give for `O=c1cc(-c2cccc3ccccc23)[nH]c2cc3c(cc12)OCO3` here?
Answer: 0.07 µM

Question: What about the Activity [1] of the same molecule?
Answer: 33%

Question: What about the IC50 [2] of the same molecule?
Answer: 0.07 µM

Question: What about the IC50 [3] of the same molecule?
Answer: 0.19 µM

Question: And the IC50 (HL-60)?
Answer: 0.07 µM

Question: What about the IC50 (A549) of the same molecule?
Answer: 0.13 µM

Question: And the IC50 (DU-145)?
Answer: 0.13 µM

Question: What about the IC50 [4] of the same molecule?
Answer: 0.64 µM

Question: What about the IC50 (KB) of the same molecule?
Answer: 0.13 µM

Question: And the Activity [5]?
Answer: 67%

Question: Which IC50 (HCT-116) does the source give for `O=c1cc(-c2cnc3ccccc3c2)[nH]c2cc3c(cc12)OCO3` here?
Answer: > 0.1 µM

Question: And the IC50 [2]?
Answer: > 0.1 µM

Question: What about the IC50 [3] of the same molecule?
Answer: > 0.1 µM

Question: What about the IC50 (HL-60) of the same molecule?
Answer: > 0.1 µM

Question: What about the IC50 (A549) of the same molecule?
Answer: > 0.1 µM

Question: And the IC50 (DU-145)?
Answer: > 0.1 µM

Question: And the IC50 [4]?
Answer: > 4 µM

Question: What about the IC50 (KB) of the same molecule?
Answer: > 0.1 µM

Question: Which Activity [1] does the source give for `COc1ccc(/C=C\c2cc(OC)c(OC)c(OC)c2)cc1O` here?
Answer: 91%

Question: Which results are given for `O=c1cc(-c2ccc3ccccc3c2)[nH]c2cc3c(cc12)OCO3`?
Answer: IC50 (HCT-116): > 1 µM; IC50 [2]: > 1 µM; IC50 [3]: > 1 µM; IC50 (HL-60): 0.5 µM; IC50 (A549): > 1 µM; IC50 (DU-145): > 1 µM; IC50 [4]: > 40 µM; IC50 (KB): > 1 µM

Question: For `Cc1cnc2nc(-c3csc4ccccc34)cc(O)c2c1`, which IC50 [4] is on record?
Answer: 0.37 µM

Question: For `O=c1cc(-c2ccc3ccccc3n2)[nH]c2cc3c(cc12)OCO3`, which IC50 (HCT-116) is on record?
Answer: > 5 µM

Question: And the IC50 [2]?
Answer: > 5 µM

Question: What about the IC50 [3] of the same molecule?
Answer: > 5 µM

Question: And the IC50 (HL-60)?
Answer: > 5 µM

Question: What about the IC50 (A549) of the same molecule?
Answer: > 5 µM

Question: And the IC50 (DU-145)?
Answer: > 5 µM

Question: And the IC50 [4]?
Answer: > 40 µM

Question: What about the IC50 (KB) of the same molecule?
Answer: > 5 µM

Question: For `O=c1cc(-c2ccccc2F)[nH]c2cc3c(cc12)OCO3`, which MTD (OVCAR-3 [6]) is on record?
Answer: >200 mg/kg

Question: And the Activity (OVCAR-3 [7])?
Answer: 79%

Question: And the Activity (OVCAR-3 [8])?
Answer: 124%

Question: What about the Activity (OVCAR-3 [9]) of the same molecule?
Answer: 133%

Question: What does the source list for `O=c1cc(-c2coc3ccccc23)[nH]c2cc3c(cc12)OCO3`?
Answer: Activity (KM12): Active; IC50 (HCT-116): 0.05 µM; Activity [1]: 39%; Activity (SF-539): Active; Activity (SK-MEL-5): Active; Activity (SNB-75): Active; IC50 [2]: 0.09 µM; IC50 [3]: 0.59 µM; Activity (IGROV-1): Active; IC50 (HL-60): 0.03 µM; IC50 (A549): 2.98 µM; IC50 (DU-145): 1.87 µM; Activity (OVCAR-3 [10]): Active; IC50 [4]: 0.58 µM; Activity (HCC 2998): Active; IC50 (KB): 1.05 µM; Activity [5]: 51%

Question: Which IC50 (HCT-116) does the source give for `O=c1cc(-c2cc3ccccc3s2)[nH]c2cc3c(cc12)OCO3` here?
Answer: > 1 µM

Question: What about the IC50 [2] of the same molecule?
Answer: > 1 µM

Question: What about the IC50 [3] of the same molecule?
Answer: > 1 µM

Question: What about the IC50 (HL-60) of the same molecule?
Answer: > 1 µM

Question: What about the IC50 (A549) of the same molecule?
Answer: > 1 µM

Question: And the IC50 (DU-145)?
Answer: > 1 µM

Question: What about the IC50 (KB) of the same molecule?
Answer: > 1 µM

Question: Which IC50 (HCT-116) does the source give for `Cc1c(-c2cccc3ccccc23)c(=O)[nH]c2cc3c(cc12)OCO3` here?
Answer: > 10 µM

Question: What about the IC50 [2] of the same molecule?
Answer: 4.3 µM

Question: And the IC50 (HL-60)?
Answer: > 10 µM

Question: With `O=c1cc(-c2ccnc3ccccc23)[nH]c2cc3c(cc12)OCO3` as the molecule, how does the IC50 (HCT-116) read?
Answer: > 5 µM

Question: And the IC50 [2]?
Answer: > 5 µM

Question: What about the IC50 [3] of the same molecule?
Answer: > 5 µM

Question: What about the IC50 (HL-60) of the same molecule?
Answer: > 5 µM

Question: What about the IC50 (A549) of the same molecule?
Answer: > 5 µM

Question: What about the IC50 (DU-145) of the same molecule?
Answer: > 5 µM

Question: What about the IC50 [4] of the same molecule?
Answer: > 40 µM

Question: And the IC50 (KB)?
Answer: > 5 µM

Question: With `COc1cccc(-c2cc(O)c3cc(N4CCCC4)ccc3n2)c1` as the molecule, how does the MTD (OVCAR-3 [6]) read?
Answer: 25 mg/kg

Question: What does the source list for `O=c1cc(-c2csc3ccccc23)[nH]c2cc3c(cc12)OCO3`?
Answer: IC50 (HCT-116): 0.14 µM; Activity [1]: 25%; IC50 [2]: 0.06 µM; IC50 [3]: > 0.25 µM; IC50 (HL-60): 0.17 µM; IC50 (A549): > 0.25 µM; IC50 (DU-145): > 0.25 µM; IC50 [4]: 0.76 µM; IC50 (KB): > 0.25 µM; Activity [5]: 61%

Question: With `O=c1cc(-c2cccc3cc4ccccc4cc23)[nH]c2cc3c(cc12)OCO3` as the molecule, how does the IC50 (HCT-116) read?
Answer: 1.6 µM

Question: And the IC50 [2]?
Answer: 2.2 µM

Question: What about the IC50 (HL-60) of the same molecule?
Answer: 0.53 µM

Question: And the IC50 [4]?
Answer: > 40 µM

Question: For `O=c1cc(-c2cc3ccccc3o2)[nH]c2cc3c(cc12)OCO3`, which IC50 (HCT-116) is on record?
Answer: > 1 µM

Question: What about the IC50 [2] of the same molecule?
Answer: > 1 µM

Question: And the IC50 [3]?
Answer: > 1 µM

Question: What about the IC50 (HL-60) of the same molecule?
Answer: > 1 µM

Question: What about the IC50 (A549) of the same molecule?
Answer: > 1 µM

Question: What about the IC50 (DU-145) of the same molecule?
Answer: > 1 µM

Question: What about the IC50 [4] of the same molecule?
Answer: > 4 µM

Question: And the IC50 (KB)?
Answer: > 1 µM

Question: Which results are given for `O=c1cc(-c2cccc3ncccc23)[nH]c2cc3c(cc12)OCO3`?
Answer: IC50 (HCT-116): > 10 µM; IC50 [2]: > 10 µM; IC50 [3]: > 10 µM; IC50 (HL-60): > 10 µM; IC50 (A549): > 10 µM; IC50 (DU-145): > 10 µM; IC50 [4]: 27 µM; IC50 (KB): > 10 µM
